Consider 13 compounds from ChEMBL document CHEMBL3817763, “Exploration of GGTase-I substrate requirements. Part 2: Synthesis and biochemical analysis of novel saturated geranylgeranyl diphosphate analogs” (Bioorg Med Chem Lett, 2016).

Calls of active or inactive are those of the source. The calls are words filed in the database; no cut-off is given here.

The target in series [1] is T1, Protein farnesyltransferase (Homo sapiens) (UniProt P49354+P49356). As to the kind of experiment: Activity at recombinant FTase (unknown origin) using dansyl-GCVLS as co-substrate assessed as protein prenylation at 5 uM incubated for 1.5 hrs by spectrofluorometric method. Format: protein-complex assay. Put shortly:
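Preliminary single-point screen: analog diphosphate 5 µM with 5 µM dansyl-GCVLS and 50 nM FTase; continuous fluorescence read at 1.5 h. Result is given as relative fluorescence increase, normalized to FPP (5 µM, 1.5 h) set to 1.0. Mean ± SD, n = 3.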

Series [2] deals with T1, Protein farnesyltransferase (Homo sapiens). As to the kind of experiment: Ratio of Kcat to Km for recombinant FTase (unknown origin) using dansyl-GCVLS as co-substrate assessed as protein prenylation by spectrofluorometric method relative to FPP. Format: protein-complex assay.
The target of series [3] is T2, Geranylgeranyl transferase type I (Homo sapiens) (UniProt P49354+P53609). Put plainly: Ratio of Kcat to Km for recombinant GGTase1 (unknown origin) using dansyl-GCVLL as co-substrate assessed as protein prenylation by spectrofluorometric method relative to GGPP.
Series [4] has as its target T2, Geranylgeranyl transferase type I (Homo sapiens). As to the kind of experiment: Activity at recombinant GGTase1 (unknown origin) using dansyl-GCVLL as co-substrate assessed as protein prenylation at 5 uM incubated for 1.5 hrs by spectrofluorometric method. Put shortly:
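Preliminary single-point screen: analog diphosphate 5 µM with 5 µM dansyl-GCVLL and 50 nM GGTase-I; continuous fluorescence read at 1.5 h. Result is given as relative fluorescence increase, normalized to GGPP (1.5 h) set to 1.0. Mean ± SD, n = 3.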

The species entered for a further series is Homo sapiens. As to the kind of experiment: Ratio of Kcat/Km for recombinant FTase (unknown origin) to Kcat/Km for recombinant GGTase1 (unknown origin).
Series [5] concerns CCCCCCCCCCCC/C(C)=C/COP(=O)(O)OP(=O)(O)O. Put plainly: (§1) Ratio of Kcat to Km for recombinant FTase (unknown origin) using dansyl-GCVLS as co-substrate assessed as protein prenylation by spectrofluorometric method. In kind it is protein-complex assay. Conditions: Homo sapiens.
Series [6] has as its system CCCCCCCCCCCCC/C(C)=C/COP(=O)(O)OP(=O)(O)O. The series is described as §1. Conditions: Homo sapiens. In kind it is protein-complex assay.
The test system of series [7] is CCCCCCCCCCC/C(C)=C/COP(=O)(O)OP(=O)(O)O. The description is as §1. Format: protein-complex assay. Conditions: Homo sapiens.
The subject of series [8] is CC(C)=CCC/C(C)=C/CC/C(C)=C/COP(=O)(O)OP(=O)(O)O. The description is as §1. Format: protein-complex assay. Conditions: Homo sapiens.
Series [9] has as its system CCCCCCCC/C(C)=C/CC/C(C)=C/COP(=O)(O)OP(=O)(O)O. The description is as §1. In kind it is protein-complex assay. Conditions: Homo sapiens.
In series [10] the test system is C/C(=C\COP(=O)(O)OP(=O)(O)O)CC/C=C(\C)CCCC(C)CCCC(C)C. The series is described as §1. Format: protein-complex assay. Particulars: Homo sapiens.
Series [11] deals with CC(C)=CCCCCCCCCCC/C(C)=C/COP(=O)(O)OP(=O)(O)O. Described as §1. In kind it is protein-complex assay. Particulars: Homo sapiens.
For series [12], the system named is CC(C)=CCCCCCCCCC/C(C)=C/COP(=O)(O)OP(=O)(O)O. The description is as §1. Format: protein-complex assay. Particulars: Homo sapiens.
Series [13] has as its system CCCCCCC/C(C)=C/CC/C(C)=C/COP(=O)(O)OP(=O)(O)O. The description is as §1. In kind it is protein-complex assay. Particulars: Homo sapiens.
Series [14] deals with CCCCCC/C(C)=C/CC/C(C)=C/COP(=O)(O)OP(=O)(O)O. The series is described as §1. In kind it is protein-complex assay. Conditions: Homo sapiens.
Series [15] concerns CCCCCCCCC/C(C)=C/CC/C(C)=C/COP(=O)(O)OP(=O)(O)O. The series is described as §1. Format: protein-complex assay. Particulars: Homo sapiens.
Series [16] deals with CC(C)=CCC/C(C)=C/CC/C(C)=C/CC/C(C)=C/COP(=O)(O)OP(=O)(O)O. Put plainly: (§2) Ratio of Kcat to Km for recombinant GGTase1 (unknown origin) using dansyl-GCVLL as co-substrate assessed as protein prenylation by spectrofluorometric method. Conditions: Homo sapiens.
For series [17], the system named is CCCCCCCCCCCC/C(C)=C/COP(=O)(O)OP(=O)(O)O. The description is as §2. Particulars: Homo sapiens.
Series [18] has as its system C/C(=C\CC/C(C)=C/COP(=O)(O)OP(=O)(O)O)CC/C=C(\C)CCCC(C)C. The description is as §2. Conditions: Homo sapiens.
Series [19] has as its system CCCCCCCCCCCCC/C(C)=C/COP(=O)(O)OP(=O)(O)O. The description is as §2. Particulars: Homo sapiens.
Series [20] concerns CCCCCCCCCCC/C(C)=C/COP(=O)(O)OP(=O)(O)O. The description is as §2. Conditions: Homo sapiens.
Series [21] has as its system CCCCCCCC/C(C)=C/CC/C(C)=C/COP(=O)(O)OP(=O)(O)O. Described as §2. Conditions: Homo sapiens.
Series [22] relates to C/C(=C\COP(=O)(O)OP(=O)(O)O)CC/C=C(\C)CCCC(C)CCCC(C)C. The series is described as §2. Particulars: Homo sapiens.
Series [23] has as its system CC(C)=CCCCCCCCCCC/C(C)=C/COP(=O)(O)OP(=O)(O)O. The description is as §2. Conditions: Homo sapiens.
For series [24], the system named is CC(C)=CCCCCCCCCC/C(C)=C/COP(=O)(O)OP(=O)(O)O. Described as §2. Particulars: Homo sapiens.
Series [25] concerns CCCCCCC/C(C)=C/CC/C(C)=C/COP(=O)(O)OP(=O)(O)O. Described as §2. Conditions: Homo sapiens.
For series [26], the system named is CCCCCCCCC/C(C)=C/CC/C(C)=C/COP(=O)(O)OP(=O)(O)O. Described as §2. Particulars: Homo sapiens.

On to `CC(C)=CCCCCCCCCC/C(C)=C/COP(=O)(O)OP(=O)(O)O`, for which the outcome in series [1] and in series [4] was Active. Also, the Ratio in [2] came to 0.15; in [3], 0.02.
Regarding `CCCCCCCC/C(C)=C/CC/C(C)=C/COP(=O)(O)OP(=O)(O)O`, the result in series [1] and in series [4] was Active. Moreover, the Ratio worked out at 0.21 in series [2], 0.58 in series [3] and 0.44 in the series listed under Homo sapiens.
As for `CCCCCC/C(C)=C/CC/C(C)=C/COP(=O)(O)OP(=O)(O)O`, the outcome in [1] and in series [4] was Active. Further, in series [2], the Ratio stood at 0.35.
For `C/C(=C\CC/C(C)=C/COP(=O)(O)OP(=O)(O)O)CC/C=C(\C)CCCC(C)C`, the outcome in series [1] and in [4] was Active. In series [3], the Ratio came out at 0.17.
As to `CC(C)=CCCCCCCCCCC/C(C)=C/COP(=O)(O)OP(=O)(O)O`, the outcome in series [1] and in series [4] was Active. Further, the Ratio was 0.15 in series [2] and 0.5 in series [3].
Turning to “Protein farnesyltransferase (Homo sapiens) (from UniProt P49354+P49356)”, the kcat/Km is 1.1 ×10⁴ /M/s in [5]; 4.1 ×10³ /M/s in series [6]; 8.3 ×10³ /M/s in [7]; 4.6 ×10⁴ /M/s in series [8]; 9.7 ×10³ /M/s in [9]; 3.5 ×10³ /M/s in [10]. Also, the kcat/Km in series [11] was determined as 7.1 ×10³ /M/s; in series [12], 6.8 ×10³ /M/s; in series [13], 7.1 ×10³ /M/s; in [14], 1.6 ×10⁴ /M/s; in [15] it was 3.3 ×10⁴ /M/s.
With `CCCCCCCCCCCC/C(C)=C/COP(=O)(O)OP(=O)(O)O`, the outcome in series [1] and in series [4] was Active. Further, the figures for the Ratio (in series [2]; in [3]; in the series listed under Homo sapiens) were 0.24, 0.02 and 12, respectively.
As for “Geranylgeranyl transferase type I (Homo sapiens) (from UniProt P49354+P53609)”, the kcat/Km in [16] amounted to 3.78 ×10⁴ /M/s; in series [17], 8.9 ×10² /M/s; in series [18] it was 6.3 ×10³ /M/s; in series [19], 6.2 ×10³ /M/s; in series [20], 3.2 ×10³ /M/s; in series [21], 2.2 ×10⁴ /M/s. The kcat/Km stood at 1.2 ×10³ /M/s in [22]; 1.9 ×10⁴ /M/s in series [23]; 9 ×10² /M/s in series [24]; 3.2 ×10⁴ /M/s in series [25]; 3.6 ×10⁴ /M/s in series [26].
On to `CCCCCCC/C(C)=C/CC/C(C)=C/COP(=O)(O)OP(=O)(O)O`, for which the result in [1] and in [4] was Active. Further, the Ratio is 0.15 in series [2], 0.85 in series [3] and 0.22 in the series filed under Homo sapiens.
In the case of `CCCCCCCCCCC/C(C)=C/COP(=O)(O)OP(=O)(O)O`, the result in series [1] and in [4] was Active. Moreover, the Ratio in series [2] is 0.18; in series [3], 0.08; in the series listed under Homo sapiens, 2.
Regarding `CCCCCCCCC/C(C)=C/CC/C(C)=C/COP(=O)(O)OP(=O)(O)O`, the outcome in series [1] and in [4] was Active. The Ratio in series [2] turned out to be 0.72; in [3], 0.95.
On to `CCCCCCCCCCCCC/C(C)=C/COP(=O)(O)OP(=O)(O)O`, for which the outcome in [1] and in series [4] was Active. In addition, the results for the Ratio in series [2] and in series [3] were 0.09 and 0.16, respectively.
Take `C/C(=C\COP(=O)(O)OP(=O)(O)O)CC/C=C(\C)CCCC(C)CCCC(C)C` (stereo not drawn): the result in series [1] and in series [4] was Active. The Ratio in series [2] was 0.05; in series [3], 0.03.
